Test results published in ChEMBL document CHEMBL1933017, “Synthesis and biological evaluation of some thiazolidinones as antimicrobial agents” (2012).
In brackets after ≈: the same amount, converted by molar mass.

Key:
Aspergillus niger [1] = experiment: Antifungal activity against Aspergillus niger after 48 hrs by agar streak dilution method; type: functional
In short: (§1)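 Fungal MIC by agar streak dilution on Sabouraud dextrose agar, poured 4–5 mm deep. Compound from a DMSO stock (100 μg/mL) was incorporated at serial concentrations of 3.12–100 µg/mL. Plates were inoculated with about 10⁵ CFU/mL of suspension and incubated at (37 ± 1) °C for 48 h. Each value is the mean of three independent experiments.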

Salmonella typhi [2] = experiment: Antibacterial activity against Salmonella Typhi at 100 ug/disc after 24 hrs by disc diffusion method; type: functional, Salmonella enterica subsp. enterica serovar Typhi; conditions: Salmonella enterica, read-out: DIZ
In short: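 Paper disc diffusion on Mueller-Hinton agar poured 5 mm deep; 10⁵ CFU/mL suspension (0.5 McFarland) swabbed over surface. 6.25 mm filter paper discs soaked in compound in DMSO, incubated 24 h at (37 ± 1) °C; inhibition zone diameter in mm. DMSO disc as blank; ciprofloxacin 100 µg/disc as reference. Mean of three independent experiments.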

Bacillus cereus [3] = experiment: Antibacterial activity against Bacillus cereus at 100 ug/disc after 24 hrs by disc diffusion method; type: functional; conditions: read-out: DIZ
In short: (§2)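 Paper disc diffusion on autoclaved Mueller-Hinton agar poured 5 mm deep. Agar was swab-inoculated with 10⁵ CFU/mL suspension (0.5 McFarland). Discs 6.25 mm across were soaked in compound solution in DMSO (3.12–100 µg/mL) and plates incubated 24 h at (37 ± 1) °C. Read-out was inhibition zone (mm). DMSO control disc; ciprofloxacin or ketoconazole reference, 100 µg/disc. Mean of three independent experiments.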

Candida albicans [4] = experiment: Antifungal activity against Candida albicans after 48 hrs by agar streak dilution method; type: functional; in short: as §1
Proteus vulgaris [5] = experiment: Antibacterial activity against Proteus vulgaris after 24 hrs by agar streak dilution method; type: functional
In short: (§3)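 MIC by agar streak dilution. Graded amounts of DMSO stock (100 μg/mL) were mixed into molten sterile nutrient agar and poured 4–5 mm deep. Serial concentrations spanned 3.12–100 µg/mL. Plates were inoculated with about 10⁵ CFU/mL of bacterial suspension and incubated at (37 ± 1) °C for 24 h. Each value is the mean of three independent experiments.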

Proteus vulgaris [6] = experiment: Antibacterial activity against Proteus vulgaris at 100 ug/disc after 24 hrs by disc diffusion method; type: functional; conditions: read-out: DIZ; in short: as §2
Staphylococcus aureus [7] = experiment: Antibacterial activity against Staphylococcus aureus after 24 hrs by agar streak dilution method; type: functional; in short: as §3
Candida albicans [8] = experiment: Antifungal activity against Candida albicans at 100 ug/disc after 24 hrs by disc diffusion method; type: functional; conditions: read-out: DIZ; in short: as §2
Salmonella typhi [9] = experiment: Antibacterial activity against Salmonella Typhi after 24 hrs by agar streak dilution method; type: functional, Salmonella enterica subsp. enterica serovar Typhi; conditions: Salmonella enterica
In short: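 Agar streak dilution: DMSO stock (100 µg/mL) graded into molten sterile nutrient agar, poured 4–5 mm deep and solidified. Plates carry serial dilutions spanning 3.12–100 µg/mL. Applied ~10⁵ CFU/mL suspension, then incubated 24 h at (37 ± 1) °C. MIC read as the lowest inhibitory concentration; each value is the mean of three independent experiments.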

Bacillus cereus [10] = experiment: Antibacterial activity against Bacillus cereus after 24 hrs by agar streak dilution method; type: functional; in short: as §3
Aspergillus clavatus [11] = experiment: Antifungal activity against Aspergillus clavatus after 48 hrs by agar streak dilution method; type: functional; in short: as §1
Escherichia coli [12] = experiment: Antibacterial activity against Escherichia coli after 24 hrs by agar streak dilution method; type: functional; in short: as §3
Staphylococcus aureus [13] = experiment: Antibacterial activity against Staphylococcus aureus at 100 ug/disc after 24 hrs by disc diffusion method; type: functional; conditions: read-out: DIZ; in short: as §2
Klebsiella pneumoniae [14] = experiment: Antibacterial activity against Klebsiella pneumoniae […] after 24 hrs by agar streak dilution method; type: functional
Aspergillus fumigatus [15] = experiment: Antifungal activity against Aspergillus fumigatus after 48 hrs by agar streak dilution method; type: functional; in short: as §1
Klebsiella pneumoniae [16] = experiment: Antibacterial activity against Klebsiella pneumoniae at 100 ug/disc after 24 hrs by disc diffusion method; type: functional; conditions: read-out: DIZ; in short: as §2
Shigella flexneri [17] = experiment: Antibacterial activity against Shigella flexneri at 100 ug/disc after 24 hrs by disc diffusion method; type: functional; conditions: read-out: DIZ; in short: as §2
Pseudomonas aeruginosa [18] = experiment: Antibacterial activity against Pseudomonas aeruginosa […] after 24 hrs by agar streak dilution method; type: functional
Shigella flexneri [19] = experiment: Antibacterial activity against Shigella flexneri after 24 hrs by agar streak dilution method; type: functional; in short: as §3
Escherichia coli [20] = experiment: Antibacterial activity against Escherichia coli at 100 ug/disc after 24 hrs by disc diffusion method; type: functional; conditions: read-out: DIZ; in short: as §2
Aspergillus clavatus [21] = experiment: Antifungal activity against Aspergillus clavatus at 100 ug/disc after 24 hrs by disc diffusion method; type: functional; conditions: read-out: DIZ; in short: as §2
Aspergillus niger [22] = experiment: Antifungal activity against Aspergillus niger at 100 ug/disc after 24 hrs by disc diffusion method; type: functional; conditions: read-out: DIZ; in short: as §2
Pseudomonas aeruginosa [23] = experiment: Antibacterial activity against Pseudomonas aeruginosa at 100 ug/disc after 24 hrs by disc diffusion method; type: functional; conditions: read-out: DIZ; in short: as §2
Aspergillus fumigatus [24] = experiment: Antifungal activity against Aspergillus fumigatus at 100 ug/disc after 24 hrs by disc diffusion method; type: functional; conditions: read-out: DIZ; in short: as §2

## CCN1CCN(CC2SC(c3ccccc3)N(c3ccc(Nc4nc(Oc5cc(=O)n(C)c6ccccc56)nc(N(C)C)n4)cc3)C2=O)CC1 (stereo unspecified)
Aspergillus niger [1]
  MIC: 100 µg/mL (≈ 145 µM)
Salmonella typhi [2]
  zone of inhibition at 100 µg/disc: 16 mm
Bacillus cereus [3]
  zone of inhibition at 100 µg/disc: 16 mm
Candida albicans [4]
  MIC: 100 µg/mL (≈ 145 µM)
Proteus vulgaris [5]
  MIC: 100 µg/mL (≈ 145 µM)
Proteus vulgaris [6]
  zone of inhibition at 100 µg/disc: 15 mm
Staphylococcus aureus [7]
  MIC: 100 µg/mL (≈ 145 µM)
Candida albicans [8]
  zone of inhibition at 100 µg/disc: 14 mm
Salmonella typhi [9]
  MIC: 50 µg/mL (≈ 72.3 µM)
Bacillus cereus [10]
  MIC: 100 µg/mL (≈ 145 µM)
Aspergillus clavatus [11]
  MIC: 100 µg/mL (≈ 145 µM)
Escherichia coli [12]
  MIC: 25 µg/mL (≈ 36.1 µM)
Staphylococcus aureus [13]
  zone of inhibition at 100 µg/disc: 14 mm
Klebsiella pneumoniae [14]
  MIC: 100 µg/mL (≈ 145 µM)
Aspergillus fumigatus [15]
  MIC: 100 µg/mL (≈ 145 µM)
Klebsiella pneumoniae [16]
  zone of inhibition at 100 µg/disc: < 10 mm
Shigella flexneri [17]
  zone of inhibition at 100 µg/disc: 12 mm
Pseudomonas aeruginosa [18]
  MIC: 100 µg/mL (≈ 145 µM)
Shigella flexneri [19]
  MIC: 100 µg/mL (≈ 145 µM)
Escherichia coli [20]
  zone of inhibition at 100 µg/disc: 22 mm
Aspergillus clavatus [21]
  zone of inhibition at 100 µg/disc: < 10 mm
Aspergillus niger [22]
  zone of inhibition at 100 µg/disc: 12 mm
Pseudomonas aeruginosa [23]
  zone of inhibition at 100 µg/disc: 13 mm
Aspergillus fumigatus [24]
  zone of inhibition at 100 µg/disc: < 10 mm

## CCN1CCN(CC2SC(c3ccc(Cl)cc3Cl)N(c3ccc(Nc4nc(Oc5cc(=O)n(C)c6ccccc56)nc(N(C)C)n4)cc3)C2=O)CC1 (stereo unspecified)
Aspergillus niger [1]
  MIC: 6.25 µg/mL (≈ 8.22 µM)
Salmonella typhi [2]
  zone of inhibition at 100 µg/disc: 15 mm
Bacillus cereus [3]
  zone of inhibition at 100 µg/disc: 19 mm
Candida albicans [4]
  MIC: 12.5 µg/mL (≈ 16.4 µM)
Proteus vulgaris [5]
  MIC: 12.5 µg/mL (≈ 16.4 µM)
Proteus vulgaris [6]
  zone of inhibition at 100 µg/disc: 20 mm
Staphylococcus aureus [7]
  MIC: 6.25 µg/mL (≈ 8.22 µM)
Candida albicans [8]
  zone of inhibition at 100 µg/disc: 28 mm
Salmonella typhi [9]
  MIC: 50 µg/mL (≈ 65.7 µM)
Bacillus cereus [10]
  MIC: 12.5 µg/mL (≈ 16.4 µM)
Aspergillus clavatus [11]
  MIC: 12.5 µg/mL (≈ 16.4 µM)
Escherichia coli [12]
  MIC: 12.5 µg/mL (≈ 16.4 µM)
Staphylococcus aureus [13]
  zone of inhibition at 100 µg/disc: 25 mm
Klebsiella pneumoniae [14]
  MIC: 25 µg/mL (≈ 32.9 µM)
Aspergillus fumigatus [15]
  MIC: 25 µg/mL (≈ 32.9 µM)
Klebsiella pneumoniae [16]
  zone of inhibition at 100 µg/disc: 23 mm
Shigella flexneri [17]
  zone of inhibition at 100 µg/disc: 26 mm
Pseudomonas aeruginosa [18]
  MIC: 25 µg/mL (≈ 32.9 µM)
Shigella flexneri [19]
  MIC: 6.25 µg/mL (≈ 8.22 µM)
Escherichia coli [20]
  zone of inhibition at 100 µg/disc: 24 mm
Aspergillus clavatus [21]
  zone of inhibition at 100 µg/disc: 25 mm
Aspergillus niger [22]
  zone of inhibition at 100 µg/disc: 28 mm
Pseudomonas aeruginosa [23]
  zone of inhibition at 100 µg/disc: 21 mm
Aspergillus fumigatus [24]
  zone of inhibition at 100 µg/disc: 17 mm

## CCN1CCN(CC2SC(c3ccc(Cl)c(Cl)c3)N(c3ccc(Nc4nc(Oc5cc(=O)n(C)c6ccccc56)nc(N(C)C)n4)cc3)C2=O)CC1 (stereo unspecified)
Aspergillus niger [1]
  MIC: 25 µg/mL (≈ 32.9 µM)
Salmonella typhi [2]
  zone of inhibition at 100 µg/disc: 12 mm
Bacillus cereus [3]
  zone of inhibition at 100 µg/disc: 17 mm
Candida albicans [4]
  MIC: 25 µg/mL (≈ 32.9 µM)
Proteus vulgaris [5]
  MIC: 25 µg/mL (≈ 32.9 µM)
Proteus vulgaris [6]
  zone of inhibition at 100 µg/disc: 19 mm
Staphylococcus aureus [7]
  MIC: 25 µg/mL (≈ 32.9 µM)
Candida albicans [8]
  zone of inhibition at 100 µg/disc: 23 mm
Salmonella typhi [9]
  MIC: 50 µg/mL (≈ 65.7 µM)
Bacillus cereus [10]
  MIC: 12.5 µg/mL (≈ 16.4 µM)
Aspergillus clavatus [11]
  MIC: 50 µg/mL (≈ 65.7 µM)
Escherichia coli [12]
  MIC: 25 µg/mL (≈ 32.9 µM)
Staphylococcus aureus [13]
  zone of inhibition at 100 µg/disc: 15 mm
Klebsiella pneumoniae [14]
  MIC: 12.5 µg/mL (≈ 16.4 µM)
Aspergillus fumigatus [15]
  MIC: 50 µg/mL (≈ 65.7 µM)
Klebsiella pneumoniae [16]
  zone of inhibition at 100 µg/disc: 19 mm
Shigella flexneri [17]
  zone of inhibition at 100 µg/disc: 22 mm
Pseudomonas aeruginosa [18]
  MIC: 25 µg/mL (≈ 32.9 µM)
Shigella flexneri [19]
  MIC: 12.5 µg/mL (≈ 16.4 µM)
Escherichia coli [20]
  zone of inhibition at 100 µg/disc: 17 mm
Aspergillus clavatus [21]
  zone of inhibition at 100 µg/disc: 19 mm
Aspergillus niger [22]
  zone of inhibition at 100 µg/disc: 21 mm
Pseudomonas aeruginosa [23]
  zone of inhibition at 100 µg/disc: 23 mm
Aspergillus fumigatus [24]
  zone of inhibition at 100 µg/disc: 16 mm

## CCN1CCN(CC2SC(c3ccc(C)cc3)N(c3ccc(Nc4nc(Oc5cc(=O)n(C)c6ccccc56)nc(N(C)C)n4)cc3)C2=O)CC1 (stereo unspecified)
Aspergillus niger [1]
  MIC: 100 µg/mL (≈ 142 µM)
Salmonella typhi [2]
  zone of inhibition at 100 µg/disc: 23 mm
Bacillus cereus [3]
  zone of inhibition at 100 µg/disc: 24 mm
Candida albicans [4]
  MIC: 50 µg/mL (≈ 70.8 µM)
Proteus vulgaris [5]
  MIC: 6.25 µg/mL (≈ 8.85 µM)
Proteus vulgaris [6]
  zone of inhibition at 100 µg/disc: 27 mm
Staphylococcus aureus [7]
  MIC: 50 µg/mL (≈ 70.8 µM)
Candida albicans [8]
  zone of inhibition at 100 µg/disc: 23 mm
Salmonella typhi [9]
  MIC: 50 µg/mL (≈ 70.8 µM)
Bacillus cereus [10]
  MIC: 50 µg/mL (≈ 70.8 µM)
Aspergillus clavatus [11]
  MIC: 25 µg/mL (≈ 35.4 µM)
Escherichia coli [12]
  MIC: 25 µg/mL (≈ 35.4 µM)
Staphylococcus aureus [13]
  zone of inhibition at 100 µg/disc: 26 mm
Klebsiella pneumoniae [14]
  MIC: 50 µg/mL (≈ 70.8 µM)
Aspergillus fumigatus [15]
  MIC: 50 µg/mL (≈ 70.8 µM)
Klebsiella pneumoniae [16]
  zone of inhibition at 100 µg/disc: 24 mm
Shigella flexneri [17]
  zone of inhibition at 100 µg/disc: 24 mm
Pseudomonas aeruginosa [18]
  MIC: 6.25 µg/mL (≈ 8.85 µM)
Shigella flexneri [19]
  MIC: 50 µg/mL (≈ 70.8 µM)
Escherichia coli [20]
  zone of inhibition at 100 µg/disc: 24 mm
Aspergillus clavatus [21]
  zone of inhibition at 100 µg/disc: 26 mm
Aspergillus niger [22]
  zone of inhibition at 100 µg/disc: 21 mm
Pseudomonas aeruginosa [23]
  zone of inhibition at 100 µg/disc: 26 mm
Aspergillus fumigatus [24]
  zone of inhibition at 100 µg/disc: 24 mm
